Screening data as filed in PubChem BioAssay.
CXCR6 inh = blocks human CXCR6 beta-arrestin recruitment. CHO-K1 PathHunter CXCR6 beta-arrestin, luminescence. actives 0.36% (n = 360,000). inhibition, % at 20 µM. O00574; in the data active means inhibition above about 34%, passing the limit was not always enough;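 further: antagonist mode with CXCL16 agonist at 10 nM final; 0% = 10 nM CXCL16 with DMSO and 100% = unstimulated wells without agonist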
APJ agonist = APJ receptor agonism; P35414; CHO-K1 APJ PathHunter beta-arrestin, luminescence; 0% DMSO wells, 100% apelin; activation, % at 20 µM; actives 0.11% (n = 330,000);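 active means activation more than six SD over the plate average, tested at 20 µM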;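 further: 0% = DMSO alone and 100% = apelin-13 at 10 nM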
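Assay system: CHO-K1 APJ beta-arrestin complementation cell line / Compound: single test compound dose, 20 µM final, 1% DMSO / Times: overnight seeding, 90 min compound at 25 °C, 1 h detection / Technique: beta-gal luminescence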
APJ antag = antagonists of human APJ apelin receptor | inhibition, % at 20 µM | actives 0.32% (n = 330,000) | AID 2521 | CHO-K1 APJ beta-arrestin complementation, luminescence;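 active means inhibition above about 40% at 20 µM, limit read from the data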;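 further: cells challenged with 10 nM apelin-13 agonist together with compound; plate controls were apelin-13 plus DMSO wells for no effect and DMSO wells lacking apelin-13 for full effect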
CCR6 antag = CCR6 (human) receptor antagonism | P51684 | CHO-K1 CCR6 PathHunter beta-arrestin, luminescence, CCL20-stimulated | inhibition, % at 20 µM | actives 0.49% (n = 340,000) | AID 493098;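 active means compounds whose inhibition of the agonist-driven luminescence signal at 20 µM reaches about 50%, limit read from the data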;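 further: cells stimulated with CCL20 at 14 nM final; plate controls were DMSO with CCL20 for no effect and DMSO without agonist for full effect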
EBI2 antag = EBI2 (human) antagonism | EBI2 beta-arrestin recruitment, luminescence, 7a,25-OHC stimulated | P32249 | inhibition, % at 5 µM | AID 651636 | actives 0.81% (n = 360,000); in the data active means inhibition above about 38%;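 further: enzyme fragment complementation signal reports receptor beta-arrestin coupling in cells; 0% = agonist plus DMSO wells and 100% = wells without agonist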
Target sequence (P32249 whole entry, looked up, the tested form may be a part): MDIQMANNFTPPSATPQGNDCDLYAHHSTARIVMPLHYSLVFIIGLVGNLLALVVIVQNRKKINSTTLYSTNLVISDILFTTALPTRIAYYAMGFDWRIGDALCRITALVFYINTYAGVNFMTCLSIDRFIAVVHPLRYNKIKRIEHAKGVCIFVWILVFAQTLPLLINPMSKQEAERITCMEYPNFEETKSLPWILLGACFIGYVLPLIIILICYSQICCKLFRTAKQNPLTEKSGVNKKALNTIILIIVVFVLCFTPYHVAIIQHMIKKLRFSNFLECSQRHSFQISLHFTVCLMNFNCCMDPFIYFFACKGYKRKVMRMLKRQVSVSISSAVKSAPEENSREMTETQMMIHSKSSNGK
HTR2A ag = agonists of mouse serotonin 5-HT2A receptor (HTR2A); activation, % at 7.6 µM; P35363; AID 624169; actives 0.66% (n = 360,000); CHO-K1 mHTR2A beta-arrestin complementation, luminescence; percent of 30 µM serotonin response;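 active means activation above a run cutoff, the mean activation of all tested compounds plus 3 SD, cut at about 14% in these data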;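 further: 0% = plate median of compound wells and 100% = 30 µM serotonin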
APJ antag confirm = confirmation of human APJ apelin receptor antagonists; AID 2766; APJ beta-arrestin recruitment, luminescence, antagonist mode; inhibition, % at 20 µM; shares compounds with APJ antag; actives 66% (n = 950); in the data active means inhibition above about 50%
Numbers without * were called inactive; nt = no result shown. An excerpt weighted towards active compounds, which were near 2.1% of everything screened.

SMILES | CXCR6 inh | APJ agonist | APJ antag | CCR6 antag | EBI2 antag | HTR2A ag | APJ antag confirm
C/C(=N\O)C1CCCCC1 | nt | -1 | 1 | nt | nt | nt | nt
Oc1ccc(N=Nc2c(O)ccc3ccccc23)cc1 | 39 | -11 | 50* | 54* | 23 | -9 | 71*
O=C(O)CCCN1C(=O)/C(=C\c2ccco2)SC1=S | -3 | nt | nt | 15 | -9 | -1 | nt
COc1ccc(NC(=O)Nc2cccc3c2O[C@@H](CN(C)CC2CCCCC2)[C@@H](C)CN([C@H](C)CO)C3=O)cc1 | 1 | -4 | 62* | -1 | -15 | 1 | 62*
CC1Oc2ccccc2C=C1/C=N\NC(=O)c1cccnc1 (stereo unspecified) | 0 | -3 | -3 | 4 | 17 | -5 | nt
CN1CCCC(OC(=O)c2cc(Br)ccc2Cl)C1 (stereo unspecified) | 0 | -4 | 51* | 16 | 3 | 0 | 35
COc1ccc(CCNC(=O)c2cc3c(=O)n4cccc(C)c4nc3n(CCCN3CCOCC3)c2=N)cc1 | 7 | -4 | -6 | 24 | 6 | -3 | nt
CCCc1nc2ccccc2n1C(CCSC)C(=O)NC(C)(C)C (stereo unspecified) | nt | nt | nt | nt | 2 | 3 | nt
O=C(COC(=O)c1ccccc1F)c1ccc(-n2nncc2-c2ccco2)cc1 | 24 | -6 | 41* | 35 | 23 | 1 | 5
CN1C(=O)/C(=C/c2cc(N=Nc3ccccc3)ccc2O)SC1=S | 51* | -15 | 60* | 74* | 47* | -4 | 105*
Cn1nccc1C(=O)N1CCN(C23CC4CC(CC(C4)C2)C3)CC1 | -6 | 2 | 10 | 8 | 7 | -6 | nt
COc1ccccc1/C=c1\sc2nc(-c3ccccc3OC)nn2c1=O | -3 | -2 | 22 | 1 | 23 | -2 | nt
OCCCCNCc1cc(Br)ccc1OCc1ccccc1F | 0 | -2 | -7 | -6 | 12 | -3 | nt
Cc1ccc(C(=O)COC(=O)CNC(=O)Cc2ccccc2)cc1[N+](=O)[O-] | 26 | -10 | 45* | 68* | -2 | 5 | 62*
O=C(Cn1cnc2c(NCc3ccccc3)ncnc21)N1CCN(c2ccccn2)CC1 | -5 | nt | nt | 25 | 2 | 4 | nt
Oc1ccc(-c2nnc(Nc3cccc(O)c3)c3ccccc23)cc1 | -4 | -3 | 67* | 6 | -3 | 3 | -2
Cc1ccnc2nc(C(=O)Nc3cc(Cl)ccc3N3CCOCC3)nn12 | 0 | -6 | 57* | 8 | 8 | 0 | 21
CCNC(=S)NNc1nnc(-c2ccccc2)c(-c2ccccc2)n1 | 3 | -8 | 49* | 32 | 4 | 0 | 90*
Cc1occc1C(=O)NNC(=S)Nc1cccc([N+](=O)[O-])c1 | 4 | -5 | 45* | 32 | -4 | -3 | 47
O=C(c1ccco1)N(Cc1cccs1)C1CCS(=O)(=O)C1 (stereo unspecified) | -2 | -3 | 47* | 13 | -3 | 4 | 13
Cc1ccc(OCC(=O)Nc2ccc3c(c2)OCO3)c(C)c1 | 1 | -3 | 66* | 5 | 3 | 2 | 45
CC(=O)c1cccc(NC(=O)Cn2nc(-c3ccc(Cl)cc3)ccc2=O)c1 | 8 | 1 | -7 | 0 | 8 | -3 | nt
O=S(=O)(c1ccc2nc(-c3ccccc3)[nH]c2c1)N1CCN(c2cccc(Cl)c2)CC1 | 3 | 8 | -33 | -8 | -3 | 6 | nt
Cn1c(N)c(C(=O)Nc2ccccc2)c(=O)[nH]c1=O | nt | 6 | 13 | 0 | nt | nt | nt
Cc1ccc(C(=O)COC(=O)CNC(=O)c2ccc(Br)o2)cc1[N+](=O)[O-] | 22 | -14 | 48* | 36 | 9 | 6 | 66*
SMILES | CXCR6 inh | APJ agonist | APJ antag | CCR6 antag | EBI2 antag | HTR2A ag | APJ antag confirm
Cc1cccc(N2CCN(C(=O)c3cccc(N4CCCC4=O)c3)CC2)c1C | -8 | 2 | 6 | 12 | -10 | 2 | nt
O=C(NCc1ccccc1Cl)c1[nH]c(C(F)(F)F)nc1-c1ccccc1 | 1 | nt | nt | nt | -10 | -5 | nt
O=C(C[N+]1(CC#Cc2ccccc2)CCCCC1)c1ccc(Cl)cc1 | 27 | -10 | 57* | 30 | 13 | 3 | 18
COc1cccc(N=Nc2ccc3cccnc3c2O)c1 | 21 | -10 | 61* | 42 | 32 | -5 | 61*
Oc1cccc2ccc(/C=C/c3ccccc3Cl)nc12 | 35 | -10 | 46* | 45 | 21 | -18 | 82*
CCOC(=O)c1c(NC(=O)c2ccco2)n(C2CCCCC2)c2nc3ccccc3nc12 | 23 | -19 | 58* | 42 | 19 | 0 | 9
Oc1c(N=Nc2ccccn2)ccc2ccccc12 | 32 | -12 | 68* | 50* | 36 | -12 | 113*
Cc1ccc(N(CC(=O)N2CCn3c2nc2ccccc23)S(=O)(=O)c2c(C)n[nH]c2C)cc1 | -5 | 1 | -11 | 4 | 3 | 0 | nt
CC(C)c1ccc(NC(=O)C(=O)c2cn(CC(=O)N3CCCCC3)c3ccccc23)cc1 | 6 | 0 | -15 | 7 | 6 | -3 | nt
CN(CCCC(=O)O)c1ccc(N=Nc2ccc([N+](=O)[O-])cc2)cc1 | 56* | -10 | 46* | 65* | 6 | 2 | 89*
CCOc1ccc(-c2c(C(=O)N/N=C/c3cccc(Br)c3)nnn2-c2nonc2N)cc1 | 15 | -4 | 45* | 18 | 18 | -1 | 47
CCn1c(SCC(=O)NC(C)(C)C)nnc1-c1ccncc1 | 0 | -2 | 5 | 0 | 4 | -3 | nt
CN(C)c1ccc(/C=C2\C(=N)N3C(=NC2=O)Sc2cc(S(C)(=O)=O)ccc23)cc1 | nt | 11 | 53* | nt | nt | nt | 49
CCc1ccc(NC(=O)c2ccc(C3SCC(=O)N3CCc3ccccc3)cc2)cc1 (stereo unspecified) | -6 | 2 | 62* | 5 | 14 | -4 | -9
NC(=S)Nc1cc(Cl)ccc1Cl | 5 | -2 | 16 | 15 | -1 | 0 | nt
O=C(CNc1ccccc1)c1ccc([N+](=O)[O-])cc1 | -7 | 6 | -7 | 20 | -3 | -1 | nt
CN(C)CC(=O)c1ccc(-c2ccccc2)cc1 | 9 | -11 | 46* | 30 | 0 | -4 | 73*
O=c1[nH]c2ccc(Br)cc2o1 | -1 | nt | nt | 7 | 6 | 2 | nt
CC(C)OCCCn1c(=N)c(S(=O)(=O)c2ccccc2)cc2c(=O)n3ccccc3nc21 | 10 | -4 | 43* | 1 | 9 | -4 | -14
CC(C)(C)C(=O)Nc1nc(-c2ccccc2)ns1 | -7 | -1 | -12 | 0 | 0 | -2 | nt
